These results are taken from ChEMBL document CHEMBL4513216, “Probing the Open Global Health Chemical Diversity Library for Multistage-Active Starting Points for Next-Generation Antimalarials” (ACS Infect Dis, 2020).

A short description of this series: Toxicity liver stage against HepG2, at 10uM. The series is classed as cell-based. Also on record: test concentration 10 uM, cell line HepG2-A16-CD81EGFP. The following applies: human, HepG2-A16-CD81EGFP cells; read-out: INHIBITION
Put shortly: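 Uninfected HepG2-A16-CD81EGFP cells, 3 × 10^3 per well, 1536-well, plated on prespotted compound at 10 μM final, parasite-free screening media added to match infected plates; puromycin 10 μM positive, DMSO 0.5% negative; run in parallel with 48 h PbLuc assay at 37 °C, 5% CO2; viability by CellTiter-Glo luminescence, normalized to controls.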

Structures are written as SMILES.

`O=C(c1ccc[nH]1)N1CCC2(CCCN2Cc2cccnc2)CC1`: the cytotoxicity at 10 µM was found to be 6.89%.

Turning to `Cc1cnc(C(=O)N2CCCCC2c2ccc(CN(C)C)cc2)cn1` (stereo unspecified), the cytotoxicity at 10 µM was -2.46%.

On to `O=C(c1ccco1)N1CCO[C@@H]2CNC[C@@H]21`, for which the cytotoxicity at 10 µM is -108%.

Take `Cc1nc(N2CCN(C(=O)C3CC3)CC2)c2c(n1)c(C)nn2C`: the cytotoxicity at 10 µM was found to be 5.42%. To `Cc1nc(-c2ccccc2)n(CC(=O)NCC(C)C)n1` belongs -2.97%; to `c1cc(CCN2CCC(NCc3ccsc3)CC2)ccn1`, -11%.

Take `Cc1cccc(-c2nnn3c2COC(CNCc2nccs2)C3)c1` (stereo unspecified): the cytotoxicity at 10 µM turned out to be 4.51%. To `CCCn1cc(-c2cc(C(=O)N(C)C)c3ccc(C)cc3n2)cn1` belongs 4.99%; to `COc1ccc(-c2nccn2C[C@@H]2CCCN3CCCC[C@H]23)cc1`, 4.71%; to `O=C(NCCc1c[nH]c2ccc(F)cc12)C1(n2cnnn2)CCCCC1`, -1.34%.

Consider `c1ccc(CN2CCC(CNc3ncnc4c3CCNCC4)CC2)cc1`, for which the cytotoxicity at 10 µM was -4.84%. To `CN1N=C(C(=O)N(Cc2ccco2)C2CCCC2)CCC1=O` belongs -144%; to `COCCN1C[C@@H]2CN(c3ncccn3)C[C@@H]2C1=O`, -11.9%; to `CN(C)C1CCC2(CCN(Cc3cccnc3)CC2)c2ccccc21` (stereo unspecified), 3.15%. On to `Cc1ccccc1CCCN(Cc1ccccn1)S(C)(=O)=O`, for which the cytotoxicity at 10 µM worked out at 9.53%.

For `Cc1nc(CCN2CCCCC2)n(-c2ccc(F)cc2)n1`, the cytotoxicity at 10 µM is -2.23%. Under `CCC1(C)Cc2ccccc2-c2nc(NCCCO)nc(O)c21` (stereo unspecified) stands 5.42%. For `Cn1ccc(C(=O)NCc2ccccc2CN2CCCC2)cc1=O`, the cytotoxicity at 10 µM is -17.1%.

As to `CCN(CC)C(=O)c1ccn(COc2c(Cl)cccc2Cl)n1`, the cytotoxicity at 10 µM was determined as 11.6%. Under `c1cncc(OCc2nnn3c2CN(Cc2ccsc2)CCC3)c1` stands -4.34%; under `c1ccc(Cc2nc(CNC3CCC4(CCNCC4)CC3)no2)cc1`, -17%. Under `CNC(=O)C1Cn2ccnc2C2(CCN(c3ccc(C)nn3)CC2)O1` (stereo unspecified) stands -137%; under `CCc1nc(CC(=O)N2CCn3c(nnc3C(F)(F)F)C2)cs1`, -9.29%. Turning to `CC(C)N(CC(N)=O)Cc1c(Cl)ccc2cccnc12`, the cytotoxicity at 10 µM was found to be 11.8%. Under `O=C(CC1CC1)N[C@@H]1CN(Cc2ccoc2)C[C@@H]2CCCO[C@@H]21` stands 7.83%; under `O=C(NC[C@H]1OC[C@@H](NC2COC2)[C@@H]1O)Nc1ccccc1`, 4.43%; under `COCc1ccc(C(=O)N2CC[C@H](O)[C@@H](n3ccnc3)CC2)cc1`, -12.1%. As for `CN1N=C(C(=O)N2CCCC(CCc3cccc(F)c3)C2)CCC1=O` (stereo unspecified), the cytotoxicity at 10 µM is -3.42%. To `Cc1cnn(CCNCc2nc(CNC(=O)c3ccccc3)no2)c1` belongs -5.92%; to `CN1CCN(C(=O)N2C[C@@H]3CC[C@H]2CN(Cc2ccccc2)C3)CC1`, -7.71%; to `CN(CCCO)C(=O)c1cc(COc2ccc3c(c2)CCCC3)on1`, -148%.

In the case of `CCCN1CCN(Cc2cccc(OC(C)C)c2)[C@H]2CS(=O)(=O)C[C@H]21`, the cytotoxicity at 10 µM was found to be 4.77%. For `CN(Cc1ccccn1)C(CO)c1cccc(Br)c1` (stereo unspecified), the cytotoxicity at 10 µM is -6.12%. On to `COCCN1CCc2nc(SCc3ccc(F)cc3)[nH]c(=O)c2C1`, for which the cytotoxicity at 10 µM is -2.33%. To `COc1ccccc1C(C)(C)NCc1ccc(C)o1` belongs -0.121%; to `Cc1cc(C)cc(NC(=O)Nc2c(O)c3ccccc3oc2=O)c1`, 9.24%. Under `Cc1c(NCC(C)(C)C)cccc1C(=O)N(C)Cc1ncnn1C` stands 22.5%. Turning to `Cc1cc(C)n(-c2ccc(N3CCC(O)CC3)nc2)n1`, the cytotoxicity at 10 µM is -5.08%. To `Cc1ccccc1-n1ccc2nc(N3CCCC3)ncc2c1=O` belongs -5.1%. To `O=C(c1ccc(-n2cccn2)cc1Cl)N1CCCC(O)(CO)C1` (stereo unspecified) belongs -0.226%; to `NC(=O)C1CCN(C(=O)c2ccn(-c3ccc(F)cc3)n2)C1` (stereo unspecified), -6.02%. Under `NCc1cnn(-c2ccccc2C(=O)NCc2ccncc2)c1` stands -1.78%; under `COc1ccc(-c2cnc(NC(C)=O)[nH]2)cc1`, -0.825%. In the case of `CN(C)c1nccc(N(C)C2CCN(CC3CCOC3)CC2)n1` (stereo unspecified), the cytotoxicity at 10 µM was -18.9%. To `CCCC1CCCN(C(=O)Nc2ccnc(C(=O)N(C)C)c2)CC1` (stereo unspecified) belongs 9.58%; to `Cc1ccc2c(C)c(C(=O)NCc3csc(N)n3)oc2c1`, -2.83%. On to `CC(=O)N1CCN(C(=O)CN2CCCC2c2c(C)nn(C)c2C)CC1` (stereo unspecified), for which the cytotoxicity at 10 µM amounted to 6.34%. As for `CCN1CCN(C[C@@H]2CN(Cc3cnc(C(C)C)nc3)C[C@@H]2CO)CC1`, the cytotoxicity at 10 µM is -6.79%. Under `Fc1ccc(-c2cnc(C3CCNCC3)cn2)cc1` stands -7.14%; under `COc1ccccc1CC1CCCN(CC(=O)NC2CC2)C1` (stereo unspecified), 6.75%. Under `Cc1cccc(COCC2c3nnn(C)c3CCN2Cc2ccoc2)n1` (stereo unspecified) stands -142%; under `COCC1CN(C(=O)CNC(C)=O)Cc2ncnn2C1` (stereo unspecified), -12.4%.

Consider `CCc1nc(C)c([C@H]2CN(C)C[C@@H]2C(=O)NCCc2cnccn2)[nH]1`, for which the cytotoxicity at 10 µM is -9.52%. As to `Cc1cc(C(=O)N2CCC(c3nccn3CCCN(C)C)CC2)no1`, the cytotoxicity at 10 µM was -12.4%. To `CCCOC(=O)C(C)Sc1nnnn1C1CCOCC1` (stereo unspecified) belongs 18.1%. Take `CN(Cc1ccccn1)C1CCCN(c2cccnn2)C1` (stereo unspecified): the cytotoxicity at 10 µM is -13.4%. In the case of `O=C([C@H]1COC[C@H]2CN(Cc3ccco3)C[C@H]21)N1CCCO1`, the cytotoxicity at 10 µM is -8.79%. Take `CC(C)c1noc(C(C)Nc2nccc(CCC(F)(F)F)n2)n1` (stereo unspecified): the cytotoxicity at 10 µM was found to be 2.08%. In the case of `Cc1ccc(-c2nnc(C(C)N3CCn4c(C)nnc4C3)o2)cc1` (stereo unspecified), the cytotoxicity at 10 µM is -7.33%. Under `Cc1cc(C(=O)N2C[C@@H]3COC[C@]3(c3nnc(C)o3)C2)on1` stands -0.505%; under `CCc1nc(C2CCCN2CCc2cccs2)no1` (stereo unspecified), -108%. `CC1=C(C(=O)N(C)Cc2n[nH]c3c2CCCCC3)C(C)NC(=O)N1` (stereo unspecified): the cytotoxicity at 10 µM is -0.178%.

Turning to `O=C(NC1(c2nccs2)CCCC1)c1cc(C2CC2)on1`, the cytotoxicity at 10 µM is 6.65%.

For `CS(=O)(=O)N1CCN(C(=O)c2ccco2)[C@H]2CS(=O)(=O)C[C@H]21`, the cytotoxicity at 10 µM is -6.69%.

On to `CC(C)(C)c1cn2nc(N3CCOC(Cn4cncn4)C3)sc2n1` (stereo unspecified), for which the cytotoxicity at 10 µM is -2.63%. To `COCC(c1cccc(C(F)(F)F)c1)N(C)C(=O)c1cccnc1` (stereo unspecified) belongs -5.28%; to `CCC(NC(=O)c1ccco1)c1ccccc1OCC(=O)N1CCCC1` (stereo unspecified), 4.9%. Turning to `Cc1cc(C(=O)N2CCCC(c3nncn3C)C2)no1` (stereo unspecified), the cytotoxicity at 10 µM turned out to be 0.541%. Under `CC(C)=CCCC1(C)C=Cc2c(cc(C)n(CC(=O)O)c2=O)O1` (stereo unspecified) stands -2.72%; under `CSCC(=O)N[C@H]1CC[C@H](Nc2nccc(-c3ccncc3)n2)C1`, 11.8%; under `CCSc1ccccc1C(=O)N1CC2(COC(C)(C)OC2)C1`, -3.45%.

As to `CCc1nc(CCn2cc(-c3nccn3C)nn2)no1`, the cytotoxicity at 10 µM was -55.3%. To `O[C@H]1CN(Cc2cccc(C(F)(F)F)c2)CC[C@@]12CCCO2` belongs -19.6%; to `CC(=O)NCCc1ccc(S(=O)(=O)Nc2ccc(C)c(F)c2)s1`, 5.72%; to `N#Cc1ccnc(N2CCC(NCCN3CCCC3)CC2)c1`, -53%. To `Cc1ccccc1C1(CNC(=O)c2cccc(S(C)(=O)=O)c2)CC1` belongs -0.185%.

For `CCc1noc(CN2CCCN(C(N)=O)CC2)n1`, the cytotoxicity at 10 µM was -4.12%.

For `Cc1[nH]ccc1C(=O)N1CCC(c2nnc(Cn3cccn3)n2C)CC1`, the cytotoxicity at 10 µM was -11.5%. Under `O=C(NCc1ccncc1)N1CC(Cc2ccccc2F)C1` stands -8.85%; under `CC(=O)N1CCC[C@H]1C(=O)NCCOc1cccc(Cl)c1`, -8.78%; under `Cc1cccnc1CNCC1(O)CCCN(CC(C)(C)C)C1=O` (stereo unspecified), -11.8%.

Consider `FC(F)(F)C1CCCn2c(CNCc3ccsc3)nnc21` (stereo unspecified), for which the cytotoxicity at 10 µM came to 16.5%. Under `Cc1cc(C)n(C2CCCN(C(=O)Cc3cccc(F)c3)C2)n1` (stereo unspecified) stands -8.09%.

For the compound `CCC(C)NC(=O)c1ccc(NC(=O)CCc2ccncc2)c(C)c1` (stereo unspecified), the cytotoxicity at 10 µM came out at 4.31%. To `Cc1nc(C)n(C2CCCN(C(=O)Cc3n[nH]c4ccccc34)C2)n1` (stereo unspecified) belongs -11.7%; to `CCCC(NC(=O)c1ccccn1)c1nnc2ccccn12` (stereo unspecified), -6.54%; to `CCn1cc(NS(=O)(=O)c2ccc(F)cc2)c(C(=O)NCC(C)C)n1`, 6.6%. Under `CC(C)c1nn(C)c(N(C)C)c1CNCc1ccc2c(c1)OCCO2` stands -12.6%.

On to `CCN1CCN(c2ccc(NC(=O)CC(C)C)c(C)c2)CC1`, for which the cytotoxicity at 10 µM is -8.87%. `CS(=O)(=O)c1ccc(Cl)c(C(=O)NCCC2=CCCCC2)c1`: the cytotoxicity at 10 µM was 8.17%. With `CCS(=O)(=O)N1CCc2c(cccc2NC(=O)NCCO)C1`, the cytotoxicity at 10 µM is -7.47%. To `Cn1cc(CN2C[C@H]3CCC[C@@]3(COc3cccnc3)C2)cn1` belongs -107%; to `O=C1CCSCC(C(=O)N2CCC3(CC2)OCCO3)N1` (stereo unspecified), 0.595%; to `O=C(Cc1ccc2c(c1)OCCO2)NCCc1nnc2n1CCC2`, -9.78%. Regarding `Cn1cc(CN2CC[C@@H]3[C@@H](CCC(=O)N3CC3CCNCC3)C2)cn1`, the cytotoxicity at 10 µM turned out to be 1.73%. Under `CCC1=NC(SCC(=O)c2ccc(OC)cc2)c2cc(CC)sc2N1` (stereo unspecified) stands 9.4%.
